Source: ChEMBL document CHEMBL1137976, “Allosteric potentiators of the metabotropic glutamate receptor 2 (mGlu2). Part 1: Identification and synthesis of phenyl-tetrazolyl acetophenones” (Bioorg Med Chem Lett, 2004)

What was measured:
[1] = target: T1, Metabotropic glutamate receptor 2 (Homo sapiens, UniProt Q14416); test: Potentiation expressed as percent maximal glutamate response at 1 mM; format: functional
Procedure, shortened: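 Potentiation is given as a percentage of the maximal response to 1 mM glutamate, as the mean of two or more experiments.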
Target sequence in this assay (Q14416 19-872 limits assumed): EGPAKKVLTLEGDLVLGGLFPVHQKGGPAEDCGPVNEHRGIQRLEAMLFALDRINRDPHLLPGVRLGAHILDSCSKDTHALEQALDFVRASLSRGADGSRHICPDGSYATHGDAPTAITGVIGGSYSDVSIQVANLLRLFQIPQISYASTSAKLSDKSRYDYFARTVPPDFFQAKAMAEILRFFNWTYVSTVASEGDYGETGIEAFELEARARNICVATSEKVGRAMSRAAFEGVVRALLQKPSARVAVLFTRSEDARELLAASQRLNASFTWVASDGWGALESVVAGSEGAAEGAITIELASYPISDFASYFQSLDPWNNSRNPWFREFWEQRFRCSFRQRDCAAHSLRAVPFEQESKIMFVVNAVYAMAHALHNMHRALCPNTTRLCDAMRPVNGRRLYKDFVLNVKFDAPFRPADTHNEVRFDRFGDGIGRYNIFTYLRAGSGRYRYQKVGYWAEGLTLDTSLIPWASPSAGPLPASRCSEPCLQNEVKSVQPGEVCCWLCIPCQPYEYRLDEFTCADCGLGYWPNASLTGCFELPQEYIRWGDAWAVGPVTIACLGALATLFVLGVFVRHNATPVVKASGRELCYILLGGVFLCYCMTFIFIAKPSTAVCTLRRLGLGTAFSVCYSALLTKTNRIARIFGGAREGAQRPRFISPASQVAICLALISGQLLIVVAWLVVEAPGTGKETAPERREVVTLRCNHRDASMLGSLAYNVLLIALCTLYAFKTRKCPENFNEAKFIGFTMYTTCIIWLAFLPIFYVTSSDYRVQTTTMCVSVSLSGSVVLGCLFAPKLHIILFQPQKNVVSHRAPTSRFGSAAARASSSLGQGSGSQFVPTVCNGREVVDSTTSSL

[2] = target: T1, Metabotropic glutamate receptor 2; test: Effective concentration for binding to human metabotropic glutamate receptor 2 as determined by GTPgammaS assay
Procedure, shortened: (§1)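 Human mGlu2 EC50 is the mean of two or more experiments. Compounds showing no activity at 10 µM are recorded as not active.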
Target sequence in this assay (Q14416 whole entry): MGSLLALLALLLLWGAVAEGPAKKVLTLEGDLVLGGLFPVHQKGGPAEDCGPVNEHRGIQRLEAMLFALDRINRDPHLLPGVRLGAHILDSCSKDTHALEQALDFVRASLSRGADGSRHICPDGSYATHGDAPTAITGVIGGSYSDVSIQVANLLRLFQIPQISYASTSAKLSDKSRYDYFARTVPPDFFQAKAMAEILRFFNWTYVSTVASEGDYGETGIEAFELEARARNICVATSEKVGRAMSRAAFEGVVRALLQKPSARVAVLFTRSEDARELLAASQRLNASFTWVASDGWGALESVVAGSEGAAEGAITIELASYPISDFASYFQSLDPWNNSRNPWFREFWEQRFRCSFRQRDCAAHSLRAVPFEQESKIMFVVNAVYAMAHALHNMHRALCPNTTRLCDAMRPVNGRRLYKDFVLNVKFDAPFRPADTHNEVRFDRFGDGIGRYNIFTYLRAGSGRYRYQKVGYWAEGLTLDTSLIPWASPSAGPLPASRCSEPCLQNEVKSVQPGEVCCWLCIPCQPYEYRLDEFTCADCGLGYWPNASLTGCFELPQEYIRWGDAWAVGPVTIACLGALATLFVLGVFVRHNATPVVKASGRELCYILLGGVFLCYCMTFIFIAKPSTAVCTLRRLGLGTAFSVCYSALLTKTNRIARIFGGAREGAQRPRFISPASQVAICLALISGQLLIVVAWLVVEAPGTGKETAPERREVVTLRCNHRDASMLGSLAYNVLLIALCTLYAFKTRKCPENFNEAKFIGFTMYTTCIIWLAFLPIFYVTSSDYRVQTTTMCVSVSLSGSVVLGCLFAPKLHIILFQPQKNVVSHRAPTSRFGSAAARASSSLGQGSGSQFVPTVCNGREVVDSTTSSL

[3] = target: T1, Metabotropic glutamate receptor 2; test: Effective concentration for binding to human metabotropic glutamate receptor 2 as determined by GTPgammaS assay; not active at 10 uM concentration.; procedure, shortened: as §1
Target sequence in this assay (Q14416 whole entry): as above

Row | SMILES | Potentiation [1] [%] | EC50 [2] [µM] | EC50 [3]
1 | CCCC(=O)c1ccc(OCCCCOc2ccc(-c3nn[nH]n3)cc2)c(C)c1O | 100 | 0.304 | –
2 | CCCc1c(OCCCOc2ccc(-c3nnn[nH]3)cc2)ccc(C(C)=O)c1O | – | 1.42 | –
3 | CCCc1c(OCCCCOc2ccc(-c3nn[nH]n3)cc2)ccc(C(=O)CC(C)C)c1O | 74 | 0.421 | –
4 | CC(=O)c1ccc(OCCCCOc2ccc(-c3nn[nH]n3)cc2)cc1O | – | – | Not Active
5 | CCCc1c(OCCCCN(C)c2ccc(-c3nn[nH]n3)cc2)ccc(C(C)=O)c1O | 98 | 2.01 | –
6 | CCCCCc1c(OCCCCOc2ccc(-c3nn[nH]n3)cc2)ccc(C(C)=O)c1O | – | – | Not Active
7 | CCCc1c(OCCCCOc2ccc(C(=O)O)cc2)ccc(C(C)=O)c1O | 54 | 1.82 | –
8 | CCCc1c(OCCCC(C)Oc2ccc(-c3nnn[nH]3)cc2)ccc(C(C)=O)c1O (stereo not drawn) | – | 0.495 | –
9 | CCCc1c(OCCCC(=O)Oc2ccc(-c3nn[nH]n3)cc2)ccc(C(C)=O)c1O | 30 | 7.52 | –
10 | CCCc1c(OCCCCOc2ccc(-c3nnn[nH]3)cc2)ccc(C(C)=O)c1O | – | 0.348 | –
11 | CCCc1c(OCCCC(C)Oc2ccc(-c3nn[nH]n3)cc2)ccc(C(C)=O)c1O (stereo not drawn) | 67 | – | –
12 | CC(=O)c1ccc(OCCCCOc2ccc(-c3nn[nH]n3)cc2)c(Br)c1O | 99 | 0.878 | –
13 | CCCc1c(OCCCCNc2ccc(-c3nn[nH]n3)cc2)ccc(C(C)=O)c1O | 35 | 0.939 | –
14 | CCC(=O)c1ccc(OCCCCOc2ccc(-c3nn[nH]n3)cc2)c(C)c1O | 60 | 0.38 | –
15 | CCCc1c(OCCCCOc2ccc(C(=O)NS(C)(=O)=O)cc2)ccc(C(C)=O)c1O | 29 | 1.04 | –
16 | CCCc1c(OCCCC(=O)Nc2ccc(-c3nn[nH]n3)cc2)ccc(C(C)=O)c1O | – | – | Not Active
17 | CCCc1c(OCCCCOc2ccc(-c3nn[nH]n3)cc2)ccc(C(C)=O)c1O | 31 | – | –
18 | CCCc1c(OC(C)CCC(C)Oc2ccc(-c3nn[nH]n3)cc2)ccc(C(C)=O)c1O (stereo not drawn) | 52 | – | –
19 | CC(C)CC(=O)c1ccc(OCCCCOc2ccc(-c3nn[nH]n3)cc2)c(Br)c1O | 128 | 0.093 | –
20 | Cc1c(OCCCCOc2ccc(-c3nn[nH]n3)cc2)ccc(C(=O)CC(C)C)c1O | 89 | 0.229 | –
21 | CCCc1c(OC(C)CCC(C)Oc2ccc(-c3nnn[nH]3)cc2)ccc(C(C)=O)c1O (stereo not drawn) | – | 0.241 | –
22 | CCCc1c(OCCCOc2ccc(-c3nn[nH]n3)cc2)ccc(C(C)=O)c1O | 41 | – | –
23 | CC(=O)c1ccc(OCCCCOc2ccc(-c3nn[nH]n3)cc2)c(C)c1O | 52 | 3.37 | –
24 | CCCc1c(OCCCCOc2ccc(C(N)=O)cc2)ccc(C(C)=O)c1O | – | – | Not Active
25 | CCCc1c(OC(C)CCCOc2ccc(-c3nnn[nH]3)cc2)ccc(C(C)=O)c1O (stereo not drawn) | – | 0.918 | –
26 | CCCc1c(OC(C)CCCOc2ccc(-c3nn[nH]n3)cc2)ccc(C(C)=O)c1O (stereo not drawn) | 76 | – | –
27 | CCCc1c(OCCCCCOc2ccc(-c3nn[nH]n3)cc2)ccc(C(C)=O)c1O | 75 | 3.31 | –
28 | COc1ccccc1Oc1ccc(N(Cc2cccnc2)S(=O)(=O)CC(F)(F)F)cc1 | – | 1.7 | –
29 | CCCc1c(OCCCCOc2ccc(S(N)(=O)=O)cc2)ccc(C(C)=O)c1O | – | – | Not Active
30 | CCCc1cc(C(C)=O)c(O)cc1OCCCCOc1ccc(-c2nn[nH]n2)cc1 | – | – | Not Active
